Laboratory results: ChEMBL document CHEMBL4371006, “Discovery of N-[4-(Quinolin-4-yloxy)phenyl]benzenesulfonamides as Novel AXL Kinase Inhibitors” (J Med Chem, 2018)
The source made the active and inactive calls. No cut-off for these calls is given here.

Columns and labels:
[1] = biological target: T1, Tyrosine-protein kinase receptor UFO (Homo sapiens, UniProt P30530); assay: Inhibition of AXL (unknown origin) phosphorylation after 1 hr by ELISA
T1 sequence (P30530 whole entry): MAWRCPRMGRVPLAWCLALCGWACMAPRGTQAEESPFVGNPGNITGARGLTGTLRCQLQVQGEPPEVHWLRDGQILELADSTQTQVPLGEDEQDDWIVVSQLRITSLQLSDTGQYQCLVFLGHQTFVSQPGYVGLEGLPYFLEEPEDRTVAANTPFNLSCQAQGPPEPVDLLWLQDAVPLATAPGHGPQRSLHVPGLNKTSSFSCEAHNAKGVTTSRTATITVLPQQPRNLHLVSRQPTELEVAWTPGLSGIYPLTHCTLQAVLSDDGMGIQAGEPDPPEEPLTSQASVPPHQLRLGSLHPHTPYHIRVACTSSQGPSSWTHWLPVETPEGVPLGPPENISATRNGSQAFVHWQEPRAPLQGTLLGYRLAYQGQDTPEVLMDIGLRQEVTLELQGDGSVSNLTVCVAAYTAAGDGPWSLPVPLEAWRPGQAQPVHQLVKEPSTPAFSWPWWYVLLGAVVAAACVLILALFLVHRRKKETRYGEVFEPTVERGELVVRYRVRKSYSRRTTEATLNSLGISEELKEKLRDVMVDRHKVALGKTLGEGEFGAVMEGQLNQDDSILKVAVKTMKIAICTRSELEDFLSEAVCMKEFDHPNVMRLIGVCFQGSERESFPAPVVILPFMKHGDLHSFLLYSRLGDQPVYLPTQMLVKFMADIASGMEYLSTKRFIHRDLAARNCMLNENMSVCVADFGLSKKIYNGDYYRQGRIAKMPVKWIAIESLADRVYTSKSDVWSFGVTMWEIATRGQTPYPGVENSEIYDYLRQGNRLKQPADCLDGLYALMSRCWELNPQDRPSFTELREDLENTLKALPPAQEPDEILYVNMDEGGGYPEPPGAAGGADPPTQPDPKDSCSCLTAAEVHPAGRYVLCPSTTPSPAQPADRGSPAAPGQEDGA

[2] = biological target: T2, Aurora kinase A (Homo sapiens) (UniProt O14965); assay: Inhibition of AurA (unknown origin) using biotinylated peptide as substrate at 10 uM by TR-FRET assay relative to control
T2 sequence (whole entry): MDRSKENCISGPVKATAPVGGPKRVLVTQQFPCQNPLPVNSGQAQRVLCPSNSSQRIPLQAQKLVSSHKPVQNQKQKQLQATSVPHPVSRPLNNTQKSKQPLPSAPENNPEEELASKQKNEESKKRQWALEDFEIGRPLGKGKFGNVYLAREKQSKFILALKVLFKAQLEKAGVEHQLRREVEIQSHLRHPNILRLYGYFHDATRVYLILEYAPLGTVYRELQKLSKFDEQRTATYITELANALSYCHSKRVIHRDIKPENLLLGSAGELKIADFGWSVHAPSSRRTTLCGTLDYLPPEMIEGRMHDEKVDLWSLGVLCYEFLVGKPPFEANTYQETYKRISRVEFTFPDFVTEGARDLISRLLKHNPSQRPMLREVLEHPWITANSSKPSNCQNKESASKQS

[3] = biological target: T1, Tyrosine-protein kinase receptor UFO; assay: Inhibition of AXL (unknown origin)
[4] = biological target: Epidermal growth factor receptor (Homo sapiens, UniProt P00533); assay: Inhibition of wild type EGFR (unknown origin)
MDA-MB-231 [5] = assay: Antimigratory activity against human MDA-MB-231 cells after 3.5 hrs by microscopy based Boyden chamber assay; type: functional, cell-based; settings: MDA-MB-231, 3.5 h
Summary of the method: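 Modified Boyden chamber: MDA-MB-231 cells plated in 0.1% FCS medium, migrating through 8 µm pore membrane toward 1% FCS chemoattractant for 3.5 h; transmigrated cells counted microscopically in at least 5 random fields per well.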

[6] = biological target: T3, Proto-oncogene tyrosine-protein kinase Src (Homo sapiens, UniProt P12931); assay: Inhibition of SRC (unknown origin) using biotinylated peptide as substrate at 10 uM by TR-FRET assay relative to control
[7] = biological target: Vascular endothelial growth factor receptor 2 (Homo sapiens) (UniProt P35968); assay: Inhibition of VEGFR2 (unknown origin) using biotinylated peptide as substrate at 10 uM by TR-FRET assay relative to control
[8] = biological target: T4, Hepatocyte growth factor receptor (Homo sapiens, UniProt P08581); assay: Inhibition of c-MET (unknown origin) using biotinylated peptide as substrate at 10 uM by TR-FRET assay relative to control
[9] = biological target: Tyrosine-protein kinase ABL1 (Homo sapiens) (UniProt P00519); assay: Inhibition of ABL (unknown origin) using biotinylated peptide as substrate at 10 uM by TR-FRET assay relative to control
[10] = biological target: T4, Hepatocyte growth factor receptor; assay: Inhibition of c-MET (unknown origin)
[11] = biological target: Platelet-derived growth factor receptor beta (Homo sapiens) (UniProt P09619); assay: Inhibition of PDGFRbeta (unknown origin) using fluorescence labeled peptide as substrate at 10 uM by IMAP assay relative to control
Summary of the method: (§1)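 IMAP fluorescence-polarization kinase assay at 10 µmol/L compound, run in triplicate by a contract lab. A fluorescently labeled substrate peptide is phosphorylated, then nanoparticles carrying trivalent metal bind the phosphopeptide and slow its rotation. Read-out is fluorescence polarization, expressed as percent inhibition.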

[12] = biological target: Vascular endothelial growth factor receptor 2 (Homo sapiens) (UniProt P35968); assay: Inhibition of VEGFR2 (unknown origin) using fluorescence labeled peptide as substrate at 10 uM by IMAP assay relative to control; summary of the method: as §1
[13] = biological target: Mast/stem cell growth factor receptor Kit (Homo sapiens) (UniProt P10721); assay: Inhibition of cKIT (unknown origin) using fluorescence labeled peptide as substrate at 10 uM by IMAP assay relative to control; summary of the method: as §1
[14] = biological target: T4, Hepatocyte growth factor receptor; assay: Inhibition of c-MET (unknown origin) using fluorescence labeled peptide as substrate at 10 uM by IMAP assay relative to control; summary of the method: as §1
[15] = biological target: Mast/stem cell growth factor receptor Kit (Homo sapiens) (UniProt P10721); assay: Inhibition of cKIT (unknown origin) using biotinylated peptide as substrate at 10 uM by TR-FRET assay relative to control
[16] = Selectivity ratio of compound effect for anti-invasive activity against human MDA-MB-231 cells to IC50 for AXL (unknown origin) phosphorylation
MDA-MB-231 [17] = assay: Anti-invasive activity against human MDA-MB-231 cells up to 3 uM after 5 hrs by matrigel assay; type: functional, cell-based
Summary of the method: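 MDA-MB-231 cells (7000/well) seeded on polymerized 3 mg/mL Matrigel (set ≥16 h at 37°C) in serum-free medium; inhibitor added at seeding, aggregates forming over 5 h.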

[18] = biological target: T2, Aurora kinase A (Homo sapiens); assay: Inhibition of AurA (unknown origin) using fluorescence labeled peptide as substrate at 10 uM by IMAP assay relative to control; summary of the method: as §1
[19] = biological target: T3, Proto-oncogene tyrosine-protein kinase Src; assay: Inhibition of SRC (unknown origin)
[20] = biological target: T3, Proto-oncogene tyrosine-protein kinase Src; assay: Inhibition of SRC (unknown origin) using fluorescence labeled peptide as substrate at 10 uM by IMAP assay relative to control; summary of the method: as §1
[21] = Ratio of IC50 for antimigratory activity against human MDA-MB-231 cells after 3.5 hrs by microscopy based Boyden chamber assay to IC50 for inhibition of AXL (unknown origin)

T3 sequence (P12931 2-536 limits assumed): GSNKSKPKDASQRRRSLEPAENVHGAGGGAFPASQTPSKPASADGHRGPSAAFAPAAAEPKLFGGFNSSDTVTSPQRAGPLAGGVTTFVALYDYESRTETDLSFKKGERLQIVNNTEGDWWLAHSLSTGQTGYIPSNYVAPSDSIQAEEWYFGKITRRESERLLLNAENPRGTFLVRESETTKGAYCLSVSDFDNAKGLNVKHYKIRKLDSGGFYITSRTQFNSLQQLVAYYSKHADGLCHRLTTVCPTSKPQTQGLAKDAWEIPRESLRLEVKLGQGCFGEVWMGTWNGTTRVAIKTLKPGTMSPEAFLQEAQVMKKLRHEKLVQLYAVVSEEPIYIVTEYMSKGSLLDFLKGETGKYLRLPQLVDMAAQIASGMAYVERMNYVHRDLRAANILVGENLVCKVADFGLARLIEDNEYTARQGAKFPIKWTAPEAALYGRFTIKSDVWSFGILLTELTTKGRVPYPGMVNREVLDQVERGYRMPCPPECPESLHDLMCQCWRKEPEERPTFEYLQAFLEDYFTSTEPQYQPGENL
Chain of Mast/stem cell growth factor receptor Kit (Homo sapiens) (P10721 whole entry): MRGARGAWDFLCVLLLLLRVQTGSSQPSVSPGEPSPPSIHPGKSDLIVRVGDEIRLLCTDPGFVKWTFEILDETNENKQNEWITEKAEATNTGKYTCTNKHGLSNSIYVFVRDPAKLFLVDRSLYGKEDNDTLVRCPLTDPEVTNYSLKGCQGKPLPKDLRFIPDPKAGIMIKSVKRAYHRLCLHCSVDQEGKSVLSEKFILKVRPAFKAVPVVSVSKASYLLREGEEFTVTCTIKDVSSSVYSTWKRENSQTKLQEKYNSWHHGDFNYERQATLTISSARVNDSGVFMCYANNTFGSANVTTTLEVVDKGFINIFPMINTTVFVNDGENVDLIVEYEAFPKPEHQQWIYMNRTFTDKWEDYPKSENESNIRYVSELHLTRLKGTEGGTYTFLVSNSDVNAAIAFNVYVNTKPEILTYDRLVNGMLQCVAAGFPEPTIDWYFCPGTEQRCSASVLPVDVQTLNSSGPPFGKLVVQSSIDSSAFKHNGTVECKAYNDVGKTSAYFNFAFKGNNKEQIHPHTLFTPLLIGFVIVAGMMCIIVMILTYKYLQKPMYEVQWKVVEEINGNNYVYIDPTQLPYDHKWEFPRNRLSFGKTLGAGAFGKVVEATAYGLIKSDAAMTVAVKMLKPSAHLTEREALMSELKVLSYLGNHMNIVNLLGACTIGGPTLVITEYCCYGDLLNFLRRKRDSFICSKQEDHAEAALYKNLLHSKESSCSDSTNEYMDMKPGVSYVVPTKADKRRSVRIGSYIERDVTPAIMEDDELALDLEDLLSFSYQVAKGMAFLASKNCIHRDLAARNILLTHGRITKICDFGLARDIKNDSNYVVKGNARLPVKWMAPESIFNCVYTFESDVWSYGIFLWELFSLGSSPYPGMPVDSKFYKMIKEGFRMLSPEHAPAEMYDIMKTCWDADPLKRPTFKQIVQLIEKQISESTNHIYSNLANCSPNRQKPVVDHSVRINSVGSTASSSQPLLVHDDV
Chain of Platelet-derived growth factor receptor beta (Homo sapiens) (P09619 whole entry): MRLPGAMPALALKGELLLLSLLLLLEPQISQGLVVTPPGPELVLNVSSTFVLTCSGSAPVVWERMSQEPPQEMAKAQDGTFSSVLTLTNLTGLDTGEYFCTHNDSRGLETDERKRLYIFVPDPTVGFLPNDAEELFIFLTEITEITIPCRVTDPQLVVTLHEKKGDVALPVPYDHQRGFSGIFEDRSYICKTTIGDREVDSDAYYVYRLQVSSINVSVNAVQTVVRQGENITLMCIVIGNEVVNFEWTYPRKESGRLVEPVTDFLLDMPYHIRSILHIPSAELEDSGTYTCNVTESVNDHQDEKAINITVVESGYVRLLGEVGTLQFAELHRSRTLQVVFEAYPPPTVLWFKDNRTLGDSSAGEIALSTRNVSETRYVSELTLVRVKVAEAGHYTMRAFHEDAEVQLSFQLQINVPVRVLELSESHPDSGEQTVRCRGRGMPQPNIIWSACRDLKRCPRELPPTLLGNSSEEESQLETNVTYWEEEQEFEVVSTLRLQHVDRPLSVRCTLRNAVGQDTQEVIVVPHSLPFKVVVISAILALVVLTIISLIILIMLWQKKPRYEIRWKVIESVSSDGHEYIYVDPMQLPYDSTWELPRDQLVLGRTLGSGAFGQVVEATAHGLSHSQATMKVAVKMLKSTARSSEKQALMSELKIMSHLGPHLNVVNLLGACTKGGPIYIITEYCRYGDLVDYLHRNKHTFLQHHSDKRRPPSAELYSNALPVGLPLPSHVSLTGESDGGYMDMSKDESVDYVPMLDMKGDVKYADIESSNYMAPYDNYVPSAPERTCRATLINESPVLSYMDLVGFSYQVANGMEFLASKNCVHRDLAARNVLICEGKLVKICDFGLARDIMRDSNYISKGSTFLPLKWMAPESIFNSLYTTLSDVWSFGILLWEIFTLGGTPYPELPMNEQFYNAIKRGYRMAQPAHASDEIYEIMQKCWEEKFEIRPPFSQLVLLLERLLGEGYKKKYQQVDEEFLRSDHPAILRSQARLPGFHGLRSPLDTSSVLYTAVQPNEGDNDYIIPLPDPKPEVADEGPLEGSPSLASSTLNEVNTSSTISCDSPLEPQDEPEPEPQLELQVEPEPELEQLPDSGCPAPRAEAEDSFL
Chain of Vascular endothelial growth factor receptor 2 (Homo sapiens) (P35968 whole entry): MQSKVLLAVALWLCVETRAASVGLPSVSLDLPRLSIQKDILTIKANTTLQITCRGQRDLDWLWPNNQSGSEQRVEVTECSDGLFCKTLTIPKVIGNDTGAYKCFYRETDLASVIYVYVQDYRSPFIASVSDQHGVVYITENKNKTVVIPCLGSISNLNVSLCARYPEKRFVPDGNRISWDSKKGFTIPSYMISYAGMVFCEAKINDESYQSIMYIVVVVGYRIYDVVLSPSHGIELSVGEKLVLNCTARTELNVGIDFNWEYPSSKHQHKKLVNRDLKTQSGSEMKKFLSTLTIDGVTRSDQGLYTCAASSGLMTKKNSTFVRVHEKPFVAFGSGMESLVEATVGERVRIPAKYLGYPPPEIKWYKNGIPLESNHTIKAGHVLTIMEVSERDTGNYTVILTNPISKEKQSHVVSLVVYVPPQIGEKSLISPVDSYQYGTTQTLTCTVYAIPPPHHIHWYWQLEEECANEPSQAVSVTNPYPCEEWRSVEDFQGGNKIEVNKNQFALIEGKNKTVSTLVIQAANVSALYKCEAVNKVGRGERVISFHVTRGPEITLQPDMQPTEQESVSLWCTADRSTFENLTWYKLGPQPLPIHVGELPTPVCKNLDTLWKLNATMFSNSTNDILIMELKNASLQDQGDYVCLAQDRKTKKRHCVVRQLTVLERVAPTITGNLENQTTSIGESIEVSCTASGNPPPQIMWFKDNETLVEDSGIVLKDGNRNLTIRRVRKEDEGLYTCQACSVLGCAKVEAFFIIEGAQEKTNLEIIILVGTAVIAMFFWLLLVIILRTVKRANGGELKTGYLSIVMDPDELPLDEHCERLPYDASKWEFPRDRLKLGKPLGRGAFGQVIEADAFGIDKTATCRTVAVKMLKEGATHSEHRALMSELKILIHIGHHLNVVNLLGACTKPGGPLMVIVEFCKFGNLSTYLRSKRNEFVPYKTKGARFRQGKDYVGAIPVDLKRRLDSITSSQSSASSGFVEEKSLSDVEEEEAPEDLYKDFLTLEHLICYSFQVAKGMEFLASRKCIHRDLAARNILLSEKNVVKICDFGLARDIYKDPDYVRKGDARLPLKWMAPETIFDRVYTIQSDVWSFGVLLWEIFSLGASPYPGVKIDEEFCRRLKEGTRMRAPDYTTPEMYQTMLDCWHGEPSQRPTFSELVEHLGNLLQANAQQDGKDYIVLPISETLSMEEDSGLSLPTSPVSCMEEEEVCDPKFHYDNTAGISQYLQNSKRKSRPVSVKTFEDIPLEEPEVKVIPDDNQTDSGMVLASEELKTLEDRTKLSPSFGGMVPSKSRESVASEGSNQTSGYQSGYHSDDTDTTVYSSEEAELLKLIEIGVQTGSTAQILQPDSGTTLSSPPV
Chain of Tyrosine-protein kinase ABL1 (Homo sapiens) (P00519 whole entry): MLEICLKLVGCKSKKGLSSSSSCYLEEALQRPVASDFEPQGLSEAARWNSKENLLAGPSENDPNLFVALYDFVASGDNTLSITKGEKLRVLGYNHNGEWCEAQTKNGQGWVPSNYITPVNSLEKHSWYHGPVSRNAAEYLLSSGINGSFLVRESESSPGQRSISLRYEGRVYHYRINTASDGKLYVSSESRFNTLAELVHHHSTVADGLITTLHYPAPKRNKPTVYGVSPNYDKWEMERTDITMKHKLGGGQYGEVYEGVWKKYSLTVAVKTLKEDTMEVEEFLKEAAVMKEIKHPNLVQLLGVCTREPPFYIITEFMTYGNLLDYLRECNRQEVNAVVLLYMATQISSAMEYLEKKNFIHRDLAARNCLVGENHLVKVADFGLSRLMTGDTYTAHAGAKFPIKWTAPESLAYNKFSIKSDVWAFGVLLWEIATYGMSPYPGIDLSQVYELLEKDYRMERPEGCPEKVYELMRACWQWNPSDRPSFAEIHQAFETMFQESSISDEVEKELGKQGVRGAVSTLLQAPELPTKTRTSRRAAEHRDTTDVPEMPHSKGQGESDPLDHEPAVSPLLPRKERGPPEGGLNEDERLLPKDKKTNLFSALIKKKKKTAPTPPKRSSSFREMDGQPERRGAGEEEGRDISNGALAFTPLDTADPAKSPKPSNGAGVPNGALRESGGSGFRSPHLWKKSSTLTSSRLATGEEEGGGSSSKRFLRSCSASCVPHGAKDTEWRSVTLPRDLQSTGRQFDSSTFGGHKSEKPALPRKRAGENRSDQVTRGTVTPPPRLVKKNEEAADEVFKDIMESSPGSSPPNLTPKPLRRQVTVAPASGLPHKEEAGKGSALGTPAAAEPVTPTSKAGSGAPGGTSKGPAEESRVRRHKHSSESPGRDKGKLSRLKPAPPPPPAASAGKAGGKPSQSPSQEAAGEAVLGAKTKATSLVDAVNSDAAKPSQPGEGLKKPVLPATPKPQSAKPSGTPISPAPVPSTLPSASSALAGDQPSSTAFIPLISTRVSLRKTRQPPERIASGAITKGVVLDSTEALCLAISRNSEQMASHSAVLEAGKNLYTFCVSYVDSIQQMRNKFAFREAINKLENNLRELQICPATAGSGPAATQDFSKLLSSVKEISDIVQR

IC50 [1] [nM]	Efficacy [2] [%]	IC50 [3] [nM]	IC50 [4] [nM]	IC50 (MDA-MB-231 [5]) [nM]	Efficacy [6] [%]	Efficacy [7] [%]	Efficacy [8] [%]	Efficacy [9] [%]	IC50 [10] [nM]	Efficacy [11] [%]	Efficacy [12] [%]	Efficacy [13] [%]	Efficacy [14] [%]	Efficacy [15] [%]	Efficacy [18] [%]	IC50 [19] [nM]	Efficacy [20] [%]	SMILES	Selectivity ratio [16]	inhibition (MDA-MB-231 [17])	also measured
21	83 to 100	21	281	4600	83 to 100	83 to 100	83 to 100	83 to 100	488	83 to 100	83 to 100	83 to 100	83 to 100	83 to 100	83 to 100	544	83 to 100	COc1cc2c(Oc3ccc(NS(=O)(=O)c4ccccc4C(F)(F)F)cc3F)ccnc2cc1OCCCN1CCN(C)CC1	2 - 6	Active	Ratio IC50 [21]: >50
35	83 to 100	35	178	1500	83 to 100	83 to 100	83 to 100	83 to 100	127	83 to 100	83 to 100	83 to 100	83 to 100	83 to 100	83 to 100	44	83 to 100	COc1cc2c(Oc3ccc(NS(=O)(=O)c4c(F)cccc4F)cc3F)ccnc2cc1OCCCN1CCN(C)CC1	2 - 6	Active	Ratio IC50 [21]: >50
27	83 to 100	27	149	2500	83 to 100	83 to 100	83 to 100	83 to 100	358	83 to 100	83 to 100	83 to 100	83 to 100	83 to 100	83 to 100	88	83 to 100	COc1cc2c(Oc3ccc(NS(=O)(=O)c4cc(F)ccc4F)cc3F)ccnc2cc1OCCCN1CCN(C)CC1	2 - 6	Active	Ratio IC50 [21]: >50

SMILES	IC50 [1] [nM]	Efficacy [2] [%]	IC50 [3] [nM]	IC50 [4] [nM]	IC50 (MDA-MB-231 [5]) [nM]	Efficacy [6] [%]	Efficacy [7] [%]	Efficacy [8] [%]	Efficacy [9] [%]	IC50 [10] [nM]	Efficacy [11] [%]	Efficacy [12] [%]	Efficacy [13] [%]	Efficacy [14] [%]	Efficacy [15] [%]	Efficacy [18] [%]	IC50 [19] [nM]	Efficacy [20] [%]	Selectivity ratio [16]	inhibition (MDA-MB-231 [17])	also measured
COc1cc2c(Oc3ccc(NS(=O)(=O)c4cc(F)ccc4F)cc3F)ccnc2cc1OCCCN1CCCC(C)C1 (centres undefined)	28	83 to 100	28	1130	3300	83 to 100	83 to 100	83 to 100	83 to 100	1310	83 to 100	83 to 100	83 to 100	83 to 100	83 to 100	83 to 100	113	83 to 100	2 - 6	Active	Ratio IC50 [21]: >50
